# From ChEMBL document CHEMBL1795235, “Quercetin diacylglycoside analogues showing dual inhibition of DNA gyrase and topoisomerase IV as novel antibacterial agents” (J Med Chem, 2011)
# How the values were obtained:
# Pseudomonas aeruginosa = experiment: Antibacterial activity against Pseudomonas aeruginosa PAO1 after 24 hrs by microdilution method; type: functional; settings: PAO1, 24 h
# Method in brief: (§1)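 Broth microdilution in Mueller-Hinton broth with 0.85% NaCl, inoculum about 10^5 CFU per 100 μL. Compounds diluted from 25.6 mg/mL stocks in water to 2-fold series, final 0.062–128 μg/mL. […] Three independent determinations.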
# Staphylococcus aureus [1] = experiment: Antibacterial activity against methicillin-susceptible Staphylococcus aureus 209P after 24 hrs by microdilution method; type: functional
# Method in brief: (§2)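 Broth microdilution in Mueller-Hinton broth with 0.85% NaCl, inoculum about 10^5 CFU per 100 μL. Compounds were diluted in water from 25.6 mg/mL stocks to final 2-fold series of 0.062–128 μg/mL. Plates were incubated 24 h at 35 °C. MIC was the lowest concentration at which all triplicate wells were clear, from three independent determinations.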
# Staphylococcus aureus [2] = experiment: Antibacterial activity against methicillin-resistant Staphylococcus aureus OM584 after 24 hrs by microdilution method; type: functional; settings: OM584, 24 h; method in brief: as §2
# Enterococcus [3] = experiment: Antibacterial activity against vancomycin resistant Enterococcus NCTC 12201 after 24 hrs by microdilution method; type: functional; settings: NCTC 12201, 24 h; method in brief: as §2
# Staphylococcus aureus [4] = experiment: Antibacterial activity against methicillin-resistant Staphylococcus aureus N315 after 24 hrs by microdilution method; type: functional; settings: N315, 24 h; method in brief: as §2
# Staphylococcus aureus [5] = experiment: Antibacterial activity against methicillin-resistant Staphylococcus aureus COL after 24 hrs by microdilution method; type: functional; method in brief: as §2
# Staphylococcus aureus [6] = experiment: Antibacterial activity against vancomycin-intermediate Staphylococcus aureus Mu50 after 24 hrs by microdilution method; type: functional; settings: Mu50, 24 h; method in brief: as §2
# Enterococcus [7] = experiment: Antibacterial activity against vancomycin resistant Enterococcus FN-1 after 24 hrs by microdilution method; type: functional; settings: FN-1, 24 h; method in brief: as §2
# Escherichia coli = experiment: Antibacterial activity against Escherichia coli K-12 after 24 hrs by microdilution method; type: functional; settings: K-12, 24 h; method in brief: as §1
# [8] = Inhibition of Escherichia coli DNA topoisomerase 4 subunit ParC/DNA topoisomerase 4 subunit ParE-mediated decatenation of kDNA by densitometry
# Method in brief: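 Purchased E. coli topoIV kit enzyme, one unit with 200 ng kDNA, 37 °C, 30 min. Buffer: 50 mM HEPES-KOH pH 7.6, 5 mM magnesium acetate, 100 mM potassium glutamate, 10 mM DTT, 1 mM ATP, 40% glycerol. Gel on 1.0% agarose in TAE. IC50 of decatenation from densitometry by interpolation equation, at least three determinations.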
# Streptococcus pneumoniae = experiment: Antibacterial activity against Streptococcus pneumoniae R6 after 24 hrs by microdilution method; type: functional; settings: R6, 24 h; method in brief: as §1
# [9] = Inhibition of Escherichia coli DNA gyrase assessed as inhibition of pBR322 supercoiling by densitometry
# Method in brief: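 One unit of E. coli gyrase with 0.5 μg relaxed pBR322 DNA, 37 °C, 30 min. Stopped with sucrose/EDTA dye, run on 1.0% agarose in TAE. IC50 from densitometry via log-interpolation equation.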
# [10] = Inhibition of Staphylococcus aureus DNA Topoisomerase 4-mediated decatenation of kDNA after 30 mins by densitometry
# Method in brief: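 Purchased S. aureus topoIV, one unit with 200 ng kDNA, 37 °C, 30 min. Products resolved on 1.0% agarose in TAE. IC50 of decatenation from densitometry by interpolation equation, at least three determinations.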
# Enterococcus [11] = experiment: Ratio MIC for vancomycin to compound for vancomycin-resistant Enterococcus FN-1; type: functional
# Staphylococcus aureus [12] = experiment: Antibacterial activity against methicillin-resistant Staphylococcus aureus OM481 after 24 hrs by microdilution method; type: functional; settings: OM481, 24 h; method in brief: as §2
# Mus musculus [13] = experiment: Toxicity in iv dosed mouse assessed as incidence of mortality measured 14 days post dose; type: organism-based; settings: in vivo, 336 h
# Method in brief: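 Male mice (n = 4), 15–30 g, given water only for 12 h beforehand. Dosed intravenously by tail vein in 50% PEG in saline at 10, 50 or 100 mg/kg/day for 4 days (total dose volume 20 mL/kg). Weight gain, mobility and mortality were observed up to 14 days.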
# Mus musculus [14] = experiment: Toxicity in mouse at 100 mg/kg, iv administered for 4 days assessed as transient seizure like reaction measured after 1 day of compound administration; type: organism-based; set-up: dose 100 mg/kg, route intravenous; settings: in vivo, 24 h
# Mus musculus [15] = experiment: Toxicity in mouse at 50 mg/kg, iv administered for 4 days measured after 14 days; type: organism-based; set-up: dose 50 mg/kg, route intravenous; settings: in vivo, 336 h
# Mus musculus [16] = experiment: Toxicity in mouse at 100 mg/kg, iv administered for 4 days assessed as transient seizure like reaction measured after 10 mins of compound administration; type: organism-based; set-up: dose 100 mg/kg, route intravenous; settings: in vivo
# [17] = Ratio IC50 for Escherichia coli DNA topoisomerase 4 ParC/DNA topoisomerase 4 subunit ParE-mediated decatenation of kDNA to IC50 for Staphylococcus aureus DNA topoisomerase 4 subunit B-mediated decatenation of kDNA
# Mus musculus [18] = experiment: Toxicity in mouse at 10 mg/kg, iv administered for 4 days measured after 14 days; type: organism-based; set-up: dose 10 mg/kg, route intravenous; settings: in vivo, 336 h
# [19] = Intestinal absorption in Wistar rat at 1 mg/mL, injected into small intestine, measured after 1 hr by UV-spectrophotometric analysis; settings: in situ, intestinal injection
smiles,measurement,setting,value
Cc1ccc(CCC(=O)Oc2cc(O)c3c(=O)c(OC(=O)CCc4ccc(C)cc4)c(-c4ccc(O)c(O)c4)oc3c2)cc1,MIC,Pseudomonas aeruginosa,64 mg/L
same,MIC,Staphylococcus aureus [1],64 mg/L
same,MIC,Staphylococcus aureus [2],32 mg/L
same,MIC,Enterococcus [3],64 mg/L
same,MIC,Staphylococcus aureus [4],32 mg/L
same,MIC,Staphylococcus aureus [5],32 mg/L
same,MIC,Staphylococcus aureus [6],16 mg/L
same,MIC,Enterococcus [7],64 mg/L
same,MIC,Escherichia coli,64 mg/L
same,IC50,[8],8.59 µM
same,MIC,Streptococcus pneumoniae,32 mg/L
same,IC50,[9],1.66 µM
same,IC50,[10],0.44 µM
same,Ratio,Enterococcus [11],2
same,MIC,Staphylococcus aureus [12],32 mg/L
CC(=O)OC[C@H]1O[C@@H](Oc2cc(O)c3c(=O)c(O[C@@H]4O[C@H](COC(C)=O)[C@H](OC(C)=O)[C@H](OC(C)=O)[C@H]4OC(C)=O)c(-c4ccc(O)c(O)c4)oc3c2)[C@H](OC(C)=O)[C@@H](OC(C)=O)[C@H]1OC(C)=O,MIC,Pseudomonas aeruginosa,> 128 mg/L
same,MIC,Staphylococcus aureus [1],128 mg/L
same,MIC,Staphylococcus aureus [2],128 mg/L
same,MIC,Enterococcus [3],64 mg/L
same,MIC,Staphylococcus aureus [4],128 mg/L
same,MIC,Staphylococcus aureus [5],> 128 mg/L
same,MIC,Staphylococcus aureus [6],128 mg/L
same,MIC,Enterococcus [7],64 mg/L
same,MIC,Escherichia coli,> 128 mg/L
same,MIC,Streptococcus pneumoniae,128 mg/L
same,Ratio,Enterococcus [11],2
same,MIC,Staphylococcus aureus [12],128 mg/L
O=C(Cc1ccc(F)cc1)OC[C@H]1O[C@@H](Oc2c(-c3ccc(O)c(O)c3)oc3cc(O)cc(O)c3c2=O)[C@H](OC(=O)Cc2ccc(F)cc2)[C@@H](O)[C@H]1O,MIC,Pseudomonas aeruginosa,> 128 mg/L
same,MIC,Staphylococcus aureus [1],1 mg/L
same,MIC,Staphylococcus aureus [2],1 mg/L
same,MIC,Enterococcus [3],0.5 mg/L
same,MIC,Staphylococcus aureus [4],1 mg/L
same,MIC,Staphylococcus aureus [5],8 mg/L
same,MIC,Staphylococcus aureus [6],1 mg/L
same,MIC,Enterococcus [7],0.5 mg/L
same,MIC,Escherichia coli,> 128 mg/L
same,IC50,[8],10.2 µM
same,MIC,Streptococcus pneumoniae,1 mg/L
same,IC50,[9],1.05 µM
same,IC50,[10],0.46 µM
same,MIC,Staphylococcus aureus [12],1 mg/L
O=C(CCCc1ccc(F)cc1)OC[C@H]1O[C@@H](Oc2c(-c3ccc(O)c(O)c3)oc3cc(O)cc(O)c3c2=O)[C@H](OC(=O)CCCc2ccc(F)cc2)[C@@H](O)[C@H]1O,MIC,Pseudomonas aeruginosa,> 128 mg/L
same,MIC,Staphylococcus aureus [1],4 mg/L
same,MIC,Staphylococcus aureus [2],2 mg/L
same,MIC,Enterococcus [3],8 mg/L
same,MIC,Staphylococcus aureus [4],4 mg/L
same,MIC,Staphylococcus aureus [5],16 mg/L
same,MIC,Staphylococcus aureus [6],4 mg/L
same,MIC,Enterococcus [7],8 mg/L
same,MIC,Escherichia coli,> 128 mg/L
same,IC50,[8],10.7 µM
same,MIC,Streptococcus pneumoniae,4 mg/L
same,IC50,[9],2.98 µM
same,IC50,[10],2.94 µM
same,MIC,Staphylococcus aureus [12],2 mg/L
O=c1c(O[C@@H]2O[C@H](CO)[C@H](O)[C@H](O)[C@H]2O)c(-c2ccc(O)c(O)c2)oc2cc(O)cc(O)c12 [HYPEROSIDE],MIC,Pseudomonas aeruginosa,32 mg/L
same,MIC,Staphylococcus aureus [1],> 128 mg/L
same,MIC,Staphylococcus aureus [2],> 128 mg/L
same,MIC,Enterococcus [3],> 128 mg/L
same,MIC,Staphylococcus aureus [4],> 128 mg/L
same,MIC,Staphylococcus aureus [5],> 128 mg/L
same,MIC,Staphylococcus aureus [6],> 128 mg/L
same,MIC,Enterococcus [7],> 128 mg/L
same,MIC,Escherichia coli,16 mg/L
same,IC50,[8],3.07 µM
same,MIC,Streptococcus pneumoniae,> 128 mg/L
same,IC50,[9],0.1 µM
same,IC50,[10],0.07 µM
same,MIC,Staphylococcus aureus [12],> 128 mg/L
O=C(CCc1ccc(F)cc1)Oc1cc(O)c2c(=O)c(OC(=O)CCc3ccc(F)cc3)c(-c3ccc(O)c(O)c3)oc2c1,MIC,Pseudomonas aeruginosa,64 mg/L
same,MIC,Staphylococcus aureus [1],64 mg/L
same,MIC,Staphylococcus aureus [2],16 mg/L
same,MIC,Enterococcus [3],32 mg/L
same,MIC,Staphylococcus aureus [4],16 mg/L
same,MIC,Staphylococcus aureus [5],32 mg/L
same,MIC,Staphylococcus aureus [6],32 mg/L
same,MIC,Enterococcus [7],64 mg/L
same,MIC,Escherichia coli,64 mg/L
same,IC50,[8],6.76 µM
same,MIC,Streptococcus pneumoniae,32 mg/L
same,IC50,[9],0.72 µM
same,IC50,[10],0.29 µM
same,Ratio,Enterococcus [11],2
same,MIC,Staphylococcus aureus [12],16 mg/L
O=C(CCc1ccc(F)cc1)OC[C@H]1O[C@@H](Oc2c(-c3ccc(O)c(O)c3)oc3cc(O)cc(O)c3c2=O)[C@H](OC(=O)CCc2ccc(F)cc2)[C@@H](O)[C@H]1O,MIC,Pseudomonas aeruginosa,> 128 mg/L
same,MIC,Staphylococcus aureus [1],0.13 mg/L
same,MIC,Staphylococcus aureus [2],0.13 mg/L
same,Activity,Mus musculus [13],Non-toxic
same,MIC,Enterococcus [3],0.25 mg/L
same,Activity,Mus musculus [14],Non-toxic
same,MIC,Staphylococcus aureus [4],0.13 mg/L
same,Activity,Mus musculus [15],Non-toxic
same,Activity,Mus musculus [16],Toxic
same,MIC,Staphylococcus aureus [5],0.5 mg/L
same,MIC,Staphylococcus aureus [6],0.5 mg/L
same,MIC,Enterococcus [7],0.25 mg/L
same,Ratio IC50,[17],40
same,Activity,Mus musculus [18],Non-toxic
same,MIC,Escherichia coli,> 128 mg/L
same,IC50,[8],9.16 µM
same,MIC,Streptococcus pneumoniae,0.13 mg/L
same,IC50,[9],0.78 µM
same,IC50,[10],0.22 µM
same,Fa at 1 h,[19],76.6%
same,MIC,Staphylococcus aureus [12],0.13 mg/L
